Published values pooled from the literature.
Compare with care: the assays were run in different laboratories.
Read-out: metabolic stability

| SMILES | species | medium | tested at | setting | measurement | result |
| --- | --- | --- | --- | --- | --- | --- |
| O=c1ccc2cc(O)ccc2o1 | mouse | liver microsomes |  |  | microsomal CLint | 170 µL/min/mg |
| CCOc1ccc2ccc(=O)oc2c1 | male CD-1 mouse | hepatocytes | 1 µM |  | hepatocyte CLint | > 46.2 µL/min/10⁶ cells |
| CCN(CCN)c1ccc(Nc2cc(NC3CC3)n3ncc(C#N)c3n2)cc1-n1cnnc1 | male CD-1 mouse | hepatocytes | 1 µM | serum-free | scaled CLint | < 32 mL/min/kg |
| CC1(CN)CCN(c2cnc3c(Sc4ccncc4Cl)n[nH]c3n2)CC1 | mouse | liver microsomes |  |  | scaled CLint | 8.71 mL/min/kg |
| O=c1ccc2ccc(O)cc2o1 | mouse | liver microsomes |  |  | scaled CLint | 3050 mL/min/kg |
| CC(C)Oc1ccc(S(=O)(=O)c2ccc(Oc3cc(OCC(N)=O)c(C(=O)C(Cl)Cl)cc3[N+](=O)[O-])cc2)cc1 | mouse | liver microsomes |  |  | microsomal CLint | 197 µL/min/mg |
| O=C(O)Cc1ccccc1Nc1c(Cl)cccc1Cl | mouse | liver microsomes |  |  | scaled CLint | 90.3 mL/min/kg |
| Cc1ccc(Cn2cc(C(=O)NN)c(=O)c3cc(Oc4ccccc4)ccc32)cc1 | male CD-1 mouse | liver microsomes | 1 µM |  | microsomal CLint | < 11.6 µL/min/mg |
